In ChEMBL document CHEMBL4765260, “Inclusion of a 5-fluorouracil moiety in nitrogenous bases derivatives as human carbonic anhydrase IX and XII inhibitors produced a targeted action against MDA-MB-231 and T47D breast cancer cells” (Eur J Med Chem, 2020):
Active and inactive are the calls of the source. No cut-off for these calls is given here.

What was measured:
Carbonic anhydrase 9 [1] = target: T1, Carbonic anhydrase 9 (Homo sapiens, UniProt Q16790); assay: Inhibition of recombinant human CA9 pre-incubated for 15 mins measured by phenol red dye based stopped flow CO2 hydration assay
HeLa = assay: Antiproliferative activity against human HeLa cells assessed as cell viability measured after 72 hrs by SRB assay; type: functional, cell-based
In short: (§1)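 SRB colorimetric assay on ATCC-sourced cell lines kept in RPMI or DMEM with 10% heat-inactivated FBS, penicillin 100 units/mL and streptomycin at 37 °C in humidified 5% CO2. Preliminary screen: each compound tested in triplicate at two fixed concentrations (10 and 100). Read-out is percent cell viability.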

COLO 205 = assay: Antiproliferative activity against human COLO 205 cells assessed as cell viability measured after 72 hrs by SRB assay; type: functional, cell-based; in short: as §1
A549 = assay: Antiproliferative activity against human A549 cells assessed as cell viability measured after 72 hrs by SRB assay; type: functional, cell-based; in short: as §1
HL-60 = assay: Antiproliferative activity against human HL-60 cells assessed as cell viability measured after 72 hrs by SRB assay; type: functional, cell-based; in short: as §1
SK-OV-3 = assay: Antiproliferative activity against human SK-OV-3 cells assessed as cell viability measured after 72 hrs by SRB assay; type: functional, cell-based; in short: as §1
MDA-MB-231 [2] = assay: Antiproliferative activity against human MDA-MB-231 cells assessed as cell viability measured after 72 hrs by SRB assay; type: functional, cell-based; in short: as §1
MCF7 = assay: Antiproliferative activity against human MCF7 cells assessed as cell viability measured after 72 hrs by SRB assay; type: functional, cell-based; in short: as §1
T47D [3] = assay: Antiproliferative activity against human T47D cells assessed as cell viability measured after 72 hrs by SRB assay; type: functional, cell-based; in short: as §1
MDA-MB-231 [4] = assay: cells; settings: Homo sapiens, MDA-MB-231, 72 h
T47D [5] = assay: cells; settings: Homo sapiens, 72 h
T47D [6] = assay: Induction of cell cycle arrest in human T47D cells assessed as accumulation of cells in G2/M phase at […] uM measured after 24 hrs by DNA flow cytometry assay (reference value: 16.59%); type: functional
T47D [7] = assay: Induction of cell cycle arrest in human T47D cells assessed as accumulation of cells in sub-G1 phase at […] uM measured after 24 hrs by DNA flow cytometry assay (reference value: 2.41%); type: functional
T47D [8] = assay: Induction of apoptosis in human T47D cells assessed as early apoptotic cells at […] uM measured after 24 hrs by Annexin V-FITC stain based flow cytometry method (reference value: 0.39%); type: functional
T47D [9] = assay: Induction of apoptosis in human T47D cells assessed as late apoptotic cells at […] uM measured after 24 hrs by Annexin V-FITC stain based flow cytometry method (reference value: 0.17%); type: functional
T47D [10] = assay: Induction of apoptosis in human T47D cells assessed as necrotic cells at […] uM measured after 24 hrs by Annexin V-FITC stain based flow cytometry method (reference value: 1.91%); type: functional
T47D [11] = assay: Induction of apoptosis in human T47D cells assessed as viable cells at […] uM measured after 24 hrs by Annexin V-FITC stain based flow cytometry method; type: functional, cell-based; settings: dose 2.45 µM
Carbonic anhydrase 1 = Carbonic anhydrase 1 (Homo sapiens, UniProt P00915); assay: Inhibition of recombinant human CA1 pre-incubated for 6 hrs measured by phenol red dye based stopped flow CO2 hydration assay
In short: (§2)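 Stopped-flow CO2 hydration at 0.2 mM phenol red (557 nm) in 20 mM Hepes pH 7.5 with 20 mM Na2SO4, initial rates followed for 10–100 s. CO2 1.7–17 mM; ≥6 traces of the first 5–10% of reaction per inhibitor; uncatalysed rate subtracted. Inhibitor diluted in assay buffer down to 0.01 nM, preincubated with enzyme 6 h at room temperature. Values are means of 3 assays.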

Carbonic anhydrase 9 [12] = target: T1, Carbonic anhydrase 9; assay: Inhibition of recombinant human CA9 pre-incubated for 6 hrs measured by phenol red dye based stopped flow CO2 hydration assay; in short: as §2
Carbonic anhydrase 2 = Carbonic anhydrase 2 (Homo sapiens, UniProt P00918); assay: Inhibition of recombinant human CA2 pre-incubated for 6 hrs measured by phenol red dye based stopped flow CO2 hydration assay; in short: as §2
Carbonic anhydrase 12 = Carbonic anhydrase 12 (Homo sapiens, UniProt O43570); assay: Inhibition of recombinant human CA12 pre-incubated for 6 hrs measured by phenol red dye based stopped flow CO2 hydration assay; in short: as §2
T47D [13] = assay: Induction of apoptosis in human T47D cells assessed as viable cells at […] uM measured after 24 hrs by Annexin V-FITC stain based flow cytometry method relative to control; type: functional, cell-based; settings: dose 7.56 µM

Carbonic anhydrase 1, sequence (P00915 whole entry): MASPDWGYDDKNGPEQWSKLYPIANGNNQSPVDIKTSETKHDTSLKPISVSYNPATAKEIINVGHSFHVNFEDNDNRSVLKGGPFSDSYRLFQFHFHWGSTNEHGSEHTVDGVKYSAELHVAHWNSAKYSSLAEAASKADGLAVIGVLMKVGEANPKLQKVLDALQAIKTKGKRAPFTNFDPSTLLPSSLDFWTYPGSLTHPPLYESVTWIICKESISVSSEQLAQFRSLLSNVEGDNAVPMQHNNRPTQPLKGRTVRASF
Carbonic anhydrase 12, sequence (O43570 whole entry): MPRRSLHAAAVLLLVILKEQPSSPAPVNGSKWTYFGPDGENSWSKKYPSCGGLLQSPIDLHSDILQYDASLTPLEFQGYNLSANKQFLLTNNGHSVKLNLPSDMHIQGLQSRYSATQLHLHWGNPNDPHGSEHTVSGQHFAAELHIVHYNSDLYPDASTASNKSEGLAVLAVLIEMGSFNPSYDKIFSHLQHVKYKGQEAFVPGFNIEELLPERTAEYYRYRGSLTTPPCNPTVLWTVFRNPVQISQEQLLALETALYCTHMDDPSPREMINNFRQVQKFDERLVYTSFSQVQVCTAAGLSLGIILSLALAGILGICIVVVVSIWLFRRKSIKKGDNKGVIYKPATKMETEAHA

## NS(=O)(=O)c1cccc(-n2cc(Cn3cc(F)c(=O)[nH]c3=O)nn2)c1
Carbonic anhydrase 9 [1]
  Ki: 105 nM

## NS(=O)(=O)c1ccc(-n2cc(Cn3cc(F)c(=O)[nH]c3=O)nn2)cc1
Carbonic anhydrase 9 [1]
  Ki: 0.47 nM
HeLa
  growth inhibition (GI): inactive
COLO 205
  growth inhibition (GI): inactive
A549
  growth inhibition (GI): inactive
HL-60
  growth inhibition (GI): inactive
SK-OV-3
  growth inhibition (GI): inactive
MDA-MB-231 [2]
  growth inhibition (GI): Active
MCF7
  growth inhibition (GI): inactive
T47D [3]
  growth inhibition (GI): Active
MDA-MB-231 [4]
  IC50: 22800 nM
T47D [5]
  IC50: 33500 nM

## NS(=O)(=O)c1cccc(NC(=O)Cn2cc(F)c(=O)[nH]c2=O)c1
Carbonic anhydrase 9 [1]
  Ki: 44.7 nM

## NS(=O)(=O)c1ccc(CCN(Cc2ccc(Cl)cc2)C(=O)Cn2cc(F)c(=O)[nH]c2=O)cc1
Carbonic anhydrase 9 [1]
  Ki: 4.2 nM
HeLa
  growth inhibition (GI): inactive
COLO 205
  growth inhibition (GI): inactive
A549
  growth inhibition (GI): inactive
HL-60
  growth inhibition (GI): inactive
SK-OV-3
  growth inhibition (GI): inactive
MDA-MB-231 [2]
  growth inhibition (GI): Active
MCF7
  growth inhibition (GI): inactive
T47D [3]
  growth inhibition (GI): Active
MDA-MB-231 [4]
  IC50: 40900 nM
T47D [5]
  IC50: 18900 nM

## COc1ccc(CN(CCc2ccc(S(N)(=O)=O)cc2)C(=O)Cn2cc(F)c(=O)[nH]c2=O)cc1
Carbonic anhydrase 9 [1]
  Ki: 1.9 nM
T47D [6]; 2.45 µM
  Activity: 35.47%
T47D [7]; 2.45 µM
  Activity: 18.04%
T47D [8]; 2.45 µM
  Activity: 7.31%
T47D [9]; 2.45 µM
  Activity: 12.19%
T47D [10]; 2.45 µM
  Activity: 2.51%
T47D [11]
  Activity: Active
HeLa
  growth inhibition (GI): inactive
COLO 205
  growth inhibition (GI): inactive
A549
  growth inhibition (GI): inactive
HL-60
  growth inhibition (GI): inactive
SK-OV-3
  growth inhibition (GI): inactive
MDA-MB-231 [2]
  growth inhibition (GI): Active
MCF7
  growth inhibition (GI): inactive
T47D [3]
  growth inhibition (GI): Active
MDA-MB-231 [4]
  IC50: 6860 nM
T47D [5]
  IC50: 2450 nM

## NS(=O)(=O)c1ccc(CNC(=O)Cn2cc(F)c(=O)[nH]c2=O)cc1
Carbonic anhydrase 9 [1]
  Ki: 29.2 nM

## NS(=O)(=O)c1ccc(-n2cc(Cn3cc(F)c(=O)[nH]c3=O)nn2)c(Br)c1
Carbonic anhydrase 9 [1]
  Ki: 3.8 nM

## Cc1cc(=O)oc2cc(-n3cc(Cn4cc(F)c(=O)[nH]c4=O)nn3)ccc12
Carbonic anhydrase 1
  Ki: > 10000 nM
Carbonic anhydrase 9 [12]
  Ki: 173 nM
Carbonic anhydrase 2
  Ki: > 10000 nM
Carbonic anhydrase 12
  Ki: 408 nM

## NS(=O)(=O)c1ccc(CCNC(=O)Cn2cc(F)c(=O)[nH]c2=O)cc1
Carbonic anhydrase 9 [1]
  Ki: 24.8 nM

## O=C(Cn1cc(F)c(=O)[nH]c1=O)Oc1ccc2ccc(=O)oc2c1
Carbonic anhydrase 1
  Ki: > 10000 nM
Carbonic anhydrase 9 [12]
  Ki: 36.8 nM
Carbonic anhydrase 2
  Ki: > 10000 nM
Carbonic anhydrase 12
  Ki: 14.4 nM

## NS(=O)(=O)c1ccc(O)c(NC(=O)Cn2cc(F)c(=O)[nH]c2=O)c1
Carbonic anhydrase 9 [1]
  Ki: 453 nM
T47D [6]; 7.56 µM
  Activity: 26.83%
T47D [7]; 7.56 µM
  Activity: 12.72%
T47D [13]
  Activity: Active
T47D [8]; 7.56 µM
  Activity: 3.59%
T47D [9]; 7.56 µM
  Activity: 9.62%
T47D [10]; 7.56 µM
  Activity: 1.36%
HeLa
  growth inhibition (GI): inactive
COLO 205
  growth inhibition (GI): inactive
A549
  growth inhibition (GI): inactive
HL-60
  growth inhibition (GI): inactive
SK-OV-3
  growth inhibition (GI): inactive
MDA-MB-231 [2]
  growth inhibition (GI): Active
MCF7
  growth inhibition (GI): inactive
T47D [3]
  growth inhibition (GI): Active
MDA-MB-231 [4]
  IC50: 25500 nM
T47D [5]
  IC50: 7560 nM

## NS(=O)(=O)c1ccc(CCN(Cc2ccccc2)C(=O)Cn2cc(F)c(=O)[nH]c2=O)cc1
Carbonic anhydrase 9 [1]
  Ki: 3.5 nM

## Cc1cc(=O)oc2cc(NC(=O)Cn3cc(F)c(=O)[nH]c3=O)ccc12
Carbonic anhydrase 1
  Ki: > 10000 nM
Carbonic anhydrase 9 [12]
  Ki: 16.5 nM
Carbonic anhydrase 2
  Ki: > 10000 nM
Carbonic anhydrase 12
  Ki: 23.2 nM
HeLa
  growth inhibition (GI): inactive
COLO 205
  growth inhibition (GI): inactive
A549
  growth inhibition (GI): inactive
HL-60
  growth inhibition (GI): inactive
SK-OV-3
  growth inhibition (GI): inactive
MDA-MB-231 [2]
  growth inhibition (GI): Active
MCF7
  growth inhibition (GI): inactive
T47D [3]
  growth inhibition (GI): Active
MDA-MB-231 [4]
  IC50: 32000 nM
T47D [5]
  IC50: 13200 nM

## NS(=O)(=O)c1ccc(CCN(Cc2ccc(F)cc2)C(=O)Cn2cc(F)c(=O)[nH]c2=O)cc1
Carbonic anhydrase 9 [1]
  Ki: 11.8 nM

## N#Cc1ccc(CN(CCc2ccc(S(N)(=O)=O)cc2)C(=O)Cn2cc(F)c(=O)[nH]c2=O)cc1
Carbonic anhydrase 9 [1]
  Ki: 4.9 nM

## NS(=O)(=O)c1ccc(NC(=O)Cn2cc(F)c(=O)[nH]c2=O)cc1
Carbonic anhydrase 9 [1]
  Ki: 4.8 nM

## NS(=O)(=O)c1ccc(-n2cc(Cn3cc(F)c(=O)[nH]c3=O)nn2)c(Cl)c1
Carbonic anhydrase 9 [1]
  Ki: 11.2 nM

## CN(C)c1ccc(CN(CCc2ccc(S(N)(=O)=O)cc2)C(=O)Cn2cc(F)c(=O)[nH]c2=O)cc1
Carbonic anhydrase 9 [1]
  Ki: 26.8 nM
